Measurements of several laboratories.
Lines come from different studies, so protocols differ.
Organism: Enterobacter cloacae
Observed: microbial growth

Compound | method | strain | MIC
O=C(Nc1ccc2c(c1)OC(F)(F)O2)Nc1ccc(Cl)c(C(F)(F)F)c1 |  | DSM30054 | > 100 µM
CN(C)[C@@H]1C(O)=C(C(N)=O)C(=O)[C@@]2(O)C(O)=C3C(=O)c4c(cc5ccc(CN6CC(F)(F)C6)cc5c4O)C[C@H]3C[C@@H]12 | broth dilution | ATCC13047 | 32 µg/mL
CN(C)[C@@H]1C(O)=C(C(N)=O)C(=O)[C@@]2(O)C(O)=C3C(=O)c4c(O)cnc(Cl)c4C[C@H]3C[C@@H]12.Cl | broth dilution | ATCC13047 | 8 µg/mL
Cc1c(CN(C)C(=O)/C=C/c2cnc3c(c2)CC(CCN)C(=O)N3)oc2ccccc12.Cl (centres unmarked) | broth dilution | BAA2341 | 16 µg/mL
Cc1nc(Cl)c2c(c1O)C(=O)C1=C(O)[C@]3(O)C(=O)C(C(N)=O)=C(O)[C@@H](N(C)C)[C@@H]3C[C@@H]1C2.Cl | broth dilution | ATCC13047 | 32 µg/mL
CNC(=O)c1cc(Oc2ccc(NC(=O)Nc3ccc(Cl)c(C(F)(F)F)c3)cc2)ccn1 |  | DSM30054 | > 100 µM
CN(C)CCOc1c2c(c(O)c3cc(CN4CCC4)ccc13)C(=O)C1=C(O)[C@]3(O)C(=O)C(C(N)=O)=C(O)[C@@H](N(C)C)[C@@H]3C[C@@H]1C2 | broth dilution | ATCC13047 | > 32 µg/mL
C/C(=C\c1ccc(C#N)cc1)C(=O)Nc1ccc(C(=O)N[C@@H](CC(N)=O)C(=O)Nc2ccc(C(=O)Nc3ccc(C(=O)Nc4ccc(C(=O)O)cc4)c(O)c3OC(C)C)cc2)cc1 |  | DSM30054 | > 64 µg/mL
CC(C)CNc1nc(Cl)c2c(c1O)C(=O)C1=C(O)[C@]3(O)C(=O)C(C(N)=O)=C(O)[C@@H](N(C)C)[C@@H]3C[C@@H]1C2.Cl.Cl.Cl | broth dilution | ATCC13047 | > 32 µg/mL
CO[C@@H](C(N)=O)[C@H](NC(=O)c1ccc(NC(=O)c2ccc(C#N)cc2)cc1)C(=O)Nc1ccc(C(=O)Nc2ccc(C(=O)Nc3ccc(C(=O)O)cc3)c(O)c2OC(C)C)cc1 |  | DSM30054 | > 64 µg/mL
C[C@@H](O)[C@H]1C(=O)N2C(C(=O)O)=C(S[C@@H]3CN[C@H](C(=O)N(C)C)C3)[C@H](C)[C@H]12 |  |  | 1.3 µM
